Source: ChEMBL document CHEMBL1914423, “New imidazo[2,1-b]thiazole derivatives: synthesis, in vitro anticancer evaluation, and in silico studies” (Eur J Med Chem, 2011)

Tested on: not listed separately
Assay: Antiproliferative activity against human A375P cells after 48 hrs by MTT assay
Type: functional, cell-based
Details: not given
Summary of the method: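 A375P cells in DMEM with 10% FBS at 37 °C, 5% CO2. Seeded at 5×10³ cells/well, held 24 h, then treated with 12-point 3-fold serial dilutions for 48 h. Viability by MTT reduction. IC50 values are means of triplicate experiments.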

| Compound | IC50 |
| --- | --- |
| O=C(NCCNc1nccc(-c2c(-c3cccc(O)c3)nc3sccn23)n1)c1cc(N2CCOCC2)cc(C(F)(F)F)c1 | 4.4 µM |

Tested on: HL-60(TB)
Assay: Anticancer activity against human HL-60(TB) cells assessed as cell growth at 10^-5 M after 48 hrs by SRB assay
Type: functional
Details: HL-60, 48 h, read-out: Activity
Summary of the method: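 NCI-60 single-dose screen. Cells in RPMI 1640 with 5% FBS and 2 mM L-glutamine were plated at 5000–40,000 cells/well and preincubated 24 h at 37 °C before one compound concentration. Time-zero plates were TCA-fixed at drug addition. For suspension cells, settled cells were fixed with cold TCA, then SRB-stained and read at 515 nm. Percent growth was calculated from time-zero, control and treated absorbances.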

| Compound | growth at 10 µM |
| --- | --- |
| O=C(NCCNc1nccc(-c2c(-c3cccc(O)c3)nc3sccn23)n1)c1cc(N2CCOCC2)cc(C(F)(F)F)c1 | 102% |

Tested on: K562
Assay: Anticancer activity against human K562 cells assessed as cell growth at 10^-5 M after 48 hrs by SRB assay
Type: functional
Details: K562, 48 h, read-out: Activity
Summary of the method: (§1)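 NCI-60 single-dose screen at one concentration. Cells grown in RPMI 1640 with 5% FBS and 2 mM L-glutamine, plated at 5000–40,000 cells/well, and pre-incubated 24 h at 37 °C in 5% CO2 before DMSO-dissolved drug was added. Cells fixed with TCA, SRB-stained, absorbance read at 515 nm. Percent growth calculated against time-zero and untreated control plates.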

| Compound | growth at 10 µM |
| --- | --- |
| O=C(NCCNc1nccc(-c2c(-c3cccc(O)c3)nc3sccn23)n1)c1cc(N2CCOCC2)cc(C(F)(F)F)c1 | 70.7% |

Tested on: MOLT-4
Assay: Anticancer activity against human MOLT4 cells assessed as cell growth at 10^-5 M after 48 hrs by SRB assay
Type: functional
Details: MOLT-4, 48 h, read-out: Activity

| Compound | growth at 10 µM |
| --- | --- |
| O=C(NCCNc1nccc(-c2c(-c3cccc(O)c3)nc3sccn23)n1)c1cc(N2CCOCC2)cc(C(F)(F)F)c1 | 68.5% |

Tested on: SR
Assay: Anticancer activity against human SR cells assessed as cell growth at 10^-5 M after 48 hrs by SRB assay
Type: functional
Details: read-out: Activity
Summary of the method: (§2)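 NCI-60 single-dose screen: cells in RPMI 1640 with 5% FBS and 2 mM L-glutamine, plated at 5000–40,000 cells/well by doubling time, and preincubated 24 h at 37 °C. Compound given at one concentration from DMSO stock. Cells TCA-fixed and SRB-stained, absorbance at 515 nm. Percent growth relative to time-zero and untreated controls; inhibition % = 100 − growth %.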

| Compound | growth at 10 µM |
| --- | --- |
| O=C(NCCNc1nccc(-c2c(-c3cccc(O)c3)nc3sccn23)n1)c1cc(N2CCOCC2)cc(C(F)(F)F)c1 | 97.3% |

Tested on: A549
Assay: Anticancer activity against human A549 cells assessed as cell growth at 10^-5 M after 48 hrs by SRB assay
Type: functional
Details: A549, 48 h, read-out: Activity
Summary of the method: as §1

| Compound | growth at 10 µM |
| --- | --- |
| O=C(NCCNc1nccc(-c2c(-c3cccc(O)c3)nc3sccn23)n1)c1cc(N2CCOCC2)cc(C(F)(F)F)c1 | 88.6% |

Tested on: NCI-H460
Assay: Anticancer activity against human NCI-H460 cells assessed as cell growth at 10^-5 M after 48 hrs by SRB assay
Type: functional
Details: NCI-H460, 48 h, read-out: Activity

| Compound | growth at 10 µM |
| --- | --- |
| O=C(NCCNc1nccc(-c2c(-c3cccc(O)c3)nc3sccn23)n1)c1cc(N2CCOCC2)cc(C(F)(F)F)c1 | 96.2% |

Tested on: COLO 205
Assay: Anticancer activity against human COLO205 cells assessed as cell growth at 10^-5 M after 48 hrs by SRB assay
Type: functional
Details: COLO 205, 48 h, read-out: Activity
Summary of the method: as §1

| Compound | growth at 10 µM |
| --- | --- |
| O=C(NCCNc1nccc(-c2c(-c3cccc(O)c3)nc3sccn23)n1)c1cc(N2CCOCC2)cc(C(F)(F)F)c1 | 32.7% |

Tested on: HCC 2998
Assay: Anticancer activity against human HCC2998 cells assessed as cell growth at 10^-5 M after 48 hrs by SRB assay
Type: functional
Details: HCC 2998, 48 h, read-out: Activity
Summary of the method: as §1

| Compound | growth at 10 µM |
| --- | --- |
| O=C(NCCNc1nccc(-c2c(-c3cccc(O)c3)nc3sccn23)n1)c1cc(N2CCOCC2)cc(C(F)(F)F)c1 | 109% |

Tested on: SW-620
Assay: Anticancer activity against human SW620 cells assessed as cell growth at 10^-5 M after 48 hrs by SRB assay
Type: functional
Details: SW-620, 48 h, read-out: Activity
Summary of the method: as §2

| Compound | growth at 10 µM |
| --- | --- |
| O=C(NCCNc1nccc(-c2c(-c3cccc(O)c3)nc3sccn23)n1)c1cc(N2CCOCC2)cc(C(F)(F)F)c1 | 126% |

Tested on: SF-295
Assay: Anticancer activity against human SF295 cells assessed as cell growth at 10^-5 M after 48 hrs by SRB assay
Type: functional
Details: SF-295, 48 h, read-out: Activity

| Compound | growth at 10 µM |
| --- | --- |
| O=C(NCCNc1nccc(-c2c(-c3cccc(O)c3)nc3sccn23)n1)c1cc(N2CCOCC2)cc(C(F)(F)F)c1 | 84.4% |

Tested on: SNB-19
Assay: Anticancer activity against human SNB19 cells assessed as cell growth at 10^-5 M after 48 hrs by SRB assay
Type: functional
Details: SNB-19, 48 h, read-out: Activity

| Compound | growth at 10 µM |
| --- | --- |
| O=C(NCCNc1nccc(-c2c(-c3cccc(O)c3)nc3sccn23)n1)c1cc(N2CCOCC2)cc(C(F)(F)F)c1 | 125% |

Tested on: M14
Assay: Anticancer activity against human M14 cells assessed as cell growth at 10^-5 M after 48 hrs by SRB assay
Type: functional
Details: M14, 48 h, read-out: Activity
Summary of the method: as §1

| Compound | growth at 10 µM |
| --- | --- |
| O=C(NCCNc1nccc(-c2c(-c3cccc(O)c3)nc3sccn23)n1)c1cc(N2CCOCC2)cc(C(F)(F)F)c1 | 22.4% |

Tested on: MDA-MB-435
Assay: Anticancer activity against human MDA-MB-435 cells assessed as cell growth at 10^-5 M after 48 hrs by SRB assay
Type: functional
Details: MDA-MB-435, 48 h, read-out: Activity

| Compound | growth at 10 µM |
| --- | --- |
| O=C(NCCNc1nccc(-c2c(-c3cccc(O)c3)nc3sccn23)n1)c1cc(N2CCOCC2)cc(C(F)(F)F)c1 | 34.7% |

Tested on: SK-MEL-28
Assay: Anticancer activity against human SK-MEL-28 cells assessed as cell growth at 10^-5 M after 48 hrs by SRB assay
Type: functional
Details: SK-MEL-28, 48 h, read-out: Activity

| Compound | growth at 10 µM |
| --- | --- |
| O=C(NCCNc1nccc(-c2c(-c3cccc(O)c3)nc3sccn23)n1)c1cc(N2CCOCC2)cc(C(F)(F)F)c1 | 44.5% |

Tested on: SK-MEL-5
Assay: Anticancer activity against human SK-MEL-5 cells assessed as cell growth at 10^-5 M after 48 hrs by SRB assay
Type: functional
Details: SK-MEL-5, 48 h, read-out: Activity

| Compound | growth at 10 µM |
| --- | --- |
| O=C(NCCNc1nccc(-c2c(-c3cccc(O)c3)nc3sccn23)n1)c1cc(N2CCOCC2)cc(C(F)(F)F)c1 | 58.4% |

Tested on: UACC-257
Assay: Anticancer activity against human UACC257 cells assessed as cell growth at 10^-5 M after 48 hrs by SRB assay
Type: functional
Details: UACC-257, 48 h, read-out: Activity
Summary of the method: as §2

| Compound | growth at 10 µM |
| --- | --- |
| O=C(NCCNc1nccc(-c2c(-c3cccc(O)c3)nc3sccn23)n1)c1cc(N2CCOCC2)cc(C(F)(F)F)c1 | 16.7% |

Tested on: UACC-62
Assay: Anticancer activity against human UACC62 cells assessed as cell growth at 10^-5 M after 48 hrs by SRB assay
Type: functional
Details: UACC-62, 48 h, read-out: Activity
Summary of the method: as §2

| Compound | growth at 10 µM |
| --- | --- |
| O=C(NCCNc1nccc(-c2c(-c3cccc(O)c3)nc3sccn23)n1)c1cc(N2CCOCC2)cc(C(F)(F)F)c1 | 8.5% |

Tested on: IGROV-1
Assay: Anticancer activity against human IGROV1 cells assessed as cell growth at 10^-5 M after 48 hrs by SRB assay
Type: functional
Details: IGROV-1, 48 h, read-out: Activity
Summary of the method: as §1

| Compound | growth at 10 µM |
| --- | --- |
| O=C(NCCNc1nccc(-c2c(-c3cccc(O)c3)nc3sccn23)n1)c1cc(N2CCOCC2)cc(C(F)(F)F)c1 | 80.4% |

Tested on: OVCAR-4
Assay: Anticancer activity against human OVCAR4 cells assessed as cell growth at 10^-5 M after 48 hrs by SRB assay
Type: functional
Details: OVCAR-4, 48 h, read-out: Activity

| Compound | growth at 10 µM |
| --- | --- |
| O=C(NCCNc1nccc(-c2c(-c3cccc(O)c3)nc3sccn23)n1)c1cc(N2CCOCC2)cc(C(F)(F)F)c1 | 133% |

Tested on: NCI/ADR-RES
Assay: Anticancer activity against human NCI/ADR-RES cells assessed as cell growth at 10^-5 M after 48 hrs by SRB assay
Type: functional
Details: read-out: Activity

| Compound | growth at 10 µM |
| --- | --- |
| O=C(NCCNc1nccc(-c2c(-c3cccc(O)c3)nc3sccn23)n1)c1cc(N2CCOCC2)cc(C(F)(F)F)c1 | 103% |

Tested on: CAKI-1
Assay: Anticancer activity against human Caki1 cells assessed as cell growth at 10^-5 M after 48 hrs by SRB assay
Type: functional
Details: CAKI-1, 48 h, read-out: Activity
Summary of the method: as §1

| Compound | growth at 10 µM |
| --- | --- |
| O=C(NCCNc1nccc(-c2c(-c3cccc(O)c3)nc3sccn23)n1)c1cc(N2CCOCC2)cc(C(F)(F)F)c1 | 82.5% |

Tested on: RXF 393
Assay: Anticancer activity against human RXF393 cells assessed as cell growth at 10^-5 M after 48 hrs by SRB assay
Type: functional
Details: RXF 393, 48 h, read-out: Activity

| Compound | growth at 10 µM |
| --- | --- |
| O=C(NCCNc1nccc(-c2c(-c3cccc(O)c3)nc3sccn23)n1)c1cc(N2CCOCC2)cc(C(F)(F)F)c1 | 77.8% |

Tested on: SN12C
Assay: Anticancer activity against human SN12C cells assessed as cell growth at 10^-5 M after 48 hrs by SRB assay
Type: functional
Details: read-out: Activity

| Compound | growth at 10 µM |
| --- | --- |
| O=C(NCCNc1nccc(-c2c(-c3cccc(O)c3)nc3sccn23)n1)c1cc(N2CCOCC2)cc(C(F)(F)F)c1 | 89.8% |

Tested on: PC-3
Assay: Anticancer activity against human PC3 cells assessed as cell growth at 10^-5 M after 48 hrs by SRB assay
Type: functional
Details: PC-3, 48 h, read-out: Activity

| Compound | growth at 10 µM |
| --- | --- |
| O=C(NCCNc1nccc(-c2c(-c3cccc(O)c3)nc3sccn23)n1)c1cc(N2CCOCC2)cc(C(F)(F)F)c1 | 78.2% |

Tested on: MDA-MB-468
Assay: Anticancer activity against human MDA-MB-468 cells assessed as cell growth at 10^-5 M after 48 hrs by SRB assay
Type: functional
Details: MDA-MB-468, 48 h, read-out: Activity

| Compound | growth at 10 µM |
| --- | --- |
| O=C(NCCNc1nccc(-c2c(-c3cccc(O)c3)nc3sccn23)n1)c1cc(N2CCOCC2)cc(C(F)(F)F)c1 | 94.8% |
